Bioassay records deposited in PubChem by several laboratories.
VIM-2 inh: inhibitors of Pseudomonas aeruginosa VIM-2 metallo-beta-lactamase | purified VIM-2, nitrocefin hydrolysis, epi-absorbance fluorescence | inhibition, % at 5.6 µM | 290,000 tested, 0.89% active | AID 1527;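 active = inhibition above the mean of all tested compounds plus 3 SD, cutoff set per screening run, cut at about 7.5% in these data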;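 note: red hydrolysis product quenches plate fluorescence so inhibitors raise well fluorescence; 0% = enzyme with DMSO and 100% = DMSO without enzyme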
PABP FP inh: PABP-poly(A) binding inhibition. 290,000 tested, 1% active. P11940. AID 2014. PABP-poly(A) RNA binding, fluorescence polarization. calls only at 35 µM;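 note: calls also rest on retests at 20 µM and on dose response follow-up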
Target sequence (P11940 whole entry, looked up): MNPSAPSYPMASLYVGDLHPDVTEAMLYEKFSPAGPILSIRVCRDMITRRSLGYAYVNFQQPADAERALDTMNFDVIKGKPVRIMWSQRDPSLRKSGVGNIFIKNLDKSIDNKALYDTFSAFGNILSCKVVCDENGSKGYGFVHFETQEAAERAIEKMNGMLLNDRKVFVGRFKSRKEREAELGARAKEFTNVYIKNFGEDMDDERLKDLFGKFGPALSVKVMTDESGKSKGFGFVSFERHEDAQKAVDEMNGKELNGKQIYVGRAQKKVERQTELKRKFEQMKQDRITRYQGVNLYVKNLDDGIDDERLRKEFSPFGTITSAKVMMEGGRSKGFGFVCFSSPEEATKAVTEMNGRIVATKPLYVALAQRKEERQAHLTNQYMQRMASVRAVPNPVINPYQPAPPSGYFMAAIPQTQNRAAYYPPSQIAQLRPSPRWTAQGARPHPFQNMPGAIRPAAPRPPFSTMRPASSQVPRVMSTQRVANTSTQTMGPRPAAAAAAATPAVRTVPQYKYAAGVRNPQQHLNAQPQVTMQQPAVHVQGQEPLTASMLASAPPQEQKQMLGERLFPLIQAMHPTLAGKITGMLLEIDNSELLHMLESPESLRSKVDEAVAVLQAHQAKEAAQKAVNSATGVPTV
PABP1 MLLE inh: blocks PAM2 peptide binding to the PABP1 MLLE domain; GST-MLLE / FITC-PAM2 fluorescence polarization; AID 588489; P11940; 360,000 tested, 0.36% active; inhibition, % at 20 µM; in the data active = inhibition above about 35%, passing the limit was not always enough;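 note: plate controls were DMSO wells with GST-MLLE for no effect and wells lacking GST-MLLE protein for full effect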
IMP-1 inh: blocks Pseudomonas aeruginosa IMP-1 metallo-beta-lactamase; purified IMP-1, nitrocefin hydrolysis, epi-absorbance fluorescence; inhibition, % at 5.6 µM; 290,000 tested, 0.45% active; AID 1556;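 active = inhibition above the mean plus 3 SD of all compounds in the same screening run, cut at about 4.5% in these data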;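 note: 0% = IMP-1 with DMSO and 100% = DMSO wells lacking enzyme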
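System: purified IMP-1; amount: IMP-1 0.2 nM before substrate addition; compound: single dose, 5.6 µM; times: 25 °C, 15 min preincubation, 25 min reaction; signal: Epi-absorbance via hydrolysed-nitrocefin quenching of white-plate fluorescence, 480/530 nm, EDTA stop; benchmarks: DMSO with and without IMP-1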
eIF4H FP inh: inhibitors of RNA binding by human eIF4H. inhibition, % at 35 µM. 290,000 tested, 0.94% active. Q15056. eIF4H fluorescence polarization binding assay;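 note: calls also rest on retests at 20 µM and on dose response follow-up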
* marks the source's active call; other numbers are inactive results; i = inactive; u = inconclusive; x = no result shown; + = active, no number; ! = not confirmed by another sample. Only some compounds are listed: those with a hit (about 2.2% of all), similar ones and a draw of the others. Unless noted, the rule behind the calls is not given here.

SMILES | VIM-2 inh | PABP FP inh | PABP1 MLLE inh | IMP-1 inh | eIF4H FP inh
CCC1NC(=O)c2cccnc2-n2c1nc1cc(OC)c(OC)cc1c2=O (stereo not drawn) | x | x | -7 | x | x
COC(=O)c1ccc(COc2ccc(/C=N/Nc3cccc(C(=O)O)c3)cc2)cc1 | -3 | + | 6 | -4 | 75*
O=C(CCc1ccc(O)c(O)c1)N/N=C/c1cc2c(cc1[N+](=O)[O-])OCO2 | 0 | + | 15 | -3 | 94*
CCn1c(SCc2c(Cl)cccc2Cl)nc2nc3c(cc2c1=O)CCCC3 | x | x | -48 | x | x
O/N=C1/CCc2cccc3cccc1c23 | -1 | + | 19 | -3 | 62*
O=C(COc1ccc(Br)cc1)Nc1ccccc1C(=O)N1CCOCC1 | -2 | i | 1 | -2 | 0
Cc1c2c(n3c(nc4ccccc43)c1C#N)N(Cc1cccnc1)CC2 | 9.6* | x | x | -2 | x
O=C(N/N=C/c1ccc(OC(=O)c2cccc(F)c2)cc1)c1cccnc1 | 1 | i | 2 | 4.6* | -53
N#C/C(=C/c1ccccc1[N+](=O)[O-])C(=O)NCc1ccco1 | -1 | + | 20 | -3 | 63*
CC(C)(C)S(=O)N1Cc2cc(C(=O)NCc3ccc(Oc4ccccc4)cc3)nc(-c3cccc(-c4cc5ccccc5o4)c3)c2[C@@H]1CCO (stereo partly drawn) | x | x | -24 | x | x
O=C(Cn1nc(C(=O)O)c2ccccc2c1=O)Nc1cccc(S(=O)(=O)N2CCCCC2)c1 | x | x | -1 | x | x
CCn1c2ccc(C)cc2c2nnc(SCCN3CCOCC3)nc21 | 11* | i | 32 | -2 | -6
COc1ccc(OC)c(/C=c2\sc3nc(-c4cccs4)nn3c2=O)c1 | -6 | i | 35 | -4 | u
COc1cccc(Nc2ccc(N3CCCCC3)cc2)c1OC | x | x | 60* | x | x
O=[N+]([O-])c1ccc(Sc2cccc[n+]2[O-])c2nonc12 | -2 | i | -1 | -1 | 112
O=C1CC[C@H](OCc2ccccc2)CCN1[C@H](CSc1ccccc1)Cc1ccccc1 | -2 | i | 6 | -1 | -5
Cc1cc(C)c(CN2CCN(Cc3ccc(C)o3)C(CCO)C2)c(-n2cccn2)c1 (stereo not drawn) | -5 | i | -7 | -3 | 12
CN(C)CCCNC(=S)Nc1ccc(Br)cc1 | -1 | i | 7 | -1 | -9
COc1cc(CNCc2ccccn2)ccc1OCc1ccc(Cl)cc1Cl | 4 | i | 6 | -2 | 1
O=C(N/N=C\c1ccc(-c2ccccc2[N+](=O)[O-])o1)C1COc2ccccc2O1 (stereo not drawn) | -2 | i | 8 | -1 | 4
Cc1nnc2ccc(-c3cccc(NC(=O)c4ccc(Cl)nc4)c3)nn12 | 5 | i | 5 | -4 | -3
CCC(C)n1c(-c2ccco2)nc2nc3ccccc3nc21 (stereo not drawn) | -2 | + | x | -2 | u
O=C(O)c1ccccc1C(c1ccc(O)cc1)c1ccc(O)cc1 | 0 | i | -4 | 2 | -4
c1cn2cc(CSC3CCCCC3)nc2s1 | 9.1* | i | 15 | -3 | 1
Cc1nnc2ccc(-c3cccc(NC(=O)c4ccc(Br)o4)c3)nn12 | 10* | i | 12 | -3 | -8
SMILES | VIM-2 inh | PABP FP inh | PABP1 MLLE inh | IMP-1 inh | eIF4H FP inh
O=C1c2ccccc2C(=O)N1CCCCN(C(=O)c1ccc([N+](=O)[O-])cc1)c1ccc(Cl)cc1 | 1 | i | 11 | 37* | 10
Cc1ccccc1C(=O)Nc1cccc(-c2ccc3nncn3n2)c1 | 1 | i | 3 | -2 | 12
O=C1NC(=S)N/C1=C/c1cccn1-c1ccc([N+](=O)[O-])cc1 | 2 | + | -6 | -2 | 84*
O=C(NC(=S)Nc1ccc2oc(=O)ccc2c1)c1ccco1 | 0 | i | 43* | -2 | -10
COCc1cc(=O)n2[nH]c(N)nc2n1 | -1 | i | 0 | -2 | 6
O=C(CCCN1C(=O)/C(=C/c2cccs2)SC1=S)Nc1ccc(O)c(C(=O)O)c1 | 9.7* | i | x | 0 | 2
CCN(CC)CCCNC(=O)c1oc2ccc(S(=O)(=O)N3CC(C)CC(C)C3)cc2c1C (stereo not drawn) | -3 | i | -4 | -3 | -8
CCOc1ccc(S(=O)(=O)N2CCCCC2)cc1NC(=O)CCNC(=O)c1ccco1 | x | x | -6 | x | x
Cn1c2ccccc2c(=O)c2ccc(C#Cc3ccccn3)cc21 | 10* | i | x | 1 | 39
N=c1c(C(=O)NCCN2CCOCC2)cc2c(=O)n3ccccc3nc2n1CCCN1CCOCC1 | 6 | i | 7 | -1 | 14
O=CNc1ccc2c3c(cccc13)-c1ccccc1-2 | x | x | 47* | x | x
O=C(Nc1cccc(C(F)(F)F)c1)c1ccc2nc(-c3ccco3)c(-c3ccco3)nc2c1 | -3 | + | -14 | -4 | 75*
CCN(CC)CCNC(=O)c1nn(-c2ccc(C)cc2)c(=O)c2c1c1ccccc1n2C | 6 | i | 4 | -3 | -16
Cc1cccn2cc(CNc3ccccc3)nc12 | -3 | i | 2 | 0 | 7
COc1cc2c(cc1OC)C(C(=O)NCCN(C)C)C(c1cccs1)N(C)C2=O (stereo not drawn) | -3 | i | -4 | -2 | 1
CCCCCC(=O)NC(NC(=S)Nc1ccc(S(N)(=O)=O)cc1)C(Cl)(Cl)Cl (stereo not drawn) | 0 | + | 20 | -1 | 61*
CCN(CC(=O)NC(C)(C)C)C(=O)C(c1ccccc1)c1ccccc1 | -2 | i | -12 | -1 | 20
COc1ccc(O)c(C(=O)c2cc(SCC(=O)O)c3nc4sc5c(c4c(=O)n3c2)CCCC5)c1 | 0 | + | -14 | -1 | 81*
Cn1c2ccccc2c(=O)c2ccc(-c3ccc4c(c3)OCO4)cc21 | 9.3* | i | -2 | -1 | 2
CCn1c2ccccc2c2nnc(SCCN3CCOCC3)nc21 | 3 | i | 23 | 0 | -1
CCOc1cc(/C=N/NC(=O)c2nn(C)cc2Br)ccc1OCc1ccccc1 | -5 | i | -7 | -3 | 1
O=C(C[n+]1cc(-c2ccccc2)n2c1CCCCC2)c1ccc(Cl)cc1 | -3 | i | 4 | -2 | -3
CC(=O)Nc1cccc(NC=C(C#N)C#N)c1 | -2 | i | 12 | -2 | 4
Cc1ccc(-c2csc3ncnc(OCC(=O)NC(=O)NCc4ccco4)c23)cc1 | -1 | i | 2 | -4 | 21*
NC(=O)N=Nc1c(O)[nH]c2c(Br)cc(Br)cc12 | 5 | i | x | -2 | 1
COC(=O)c1sc(NC(=S)NC(=O)c2ccccc2)nc1C | -1 | i | 28 | 2 | 2
